Reference: article PMC4532346 (Drug Design, Development and Therapy, 2015)
Read-outs that look alike come from different tables or passages of the source.

Tests used:
[1] = biological target: CYP3A4 (Homo sapiens, UniProt P08684); assay: cytochrome P450 inhibition, CYP3A4; assay type: in vitro ADME
[2] = biological target: T1, CYP1A2 (Homo sapiens, UniProt P05177); assay: cytochrome P450 inhibition, CYP1A2; assay type: in vitro ADME
T1 sequence (P05177 1-516): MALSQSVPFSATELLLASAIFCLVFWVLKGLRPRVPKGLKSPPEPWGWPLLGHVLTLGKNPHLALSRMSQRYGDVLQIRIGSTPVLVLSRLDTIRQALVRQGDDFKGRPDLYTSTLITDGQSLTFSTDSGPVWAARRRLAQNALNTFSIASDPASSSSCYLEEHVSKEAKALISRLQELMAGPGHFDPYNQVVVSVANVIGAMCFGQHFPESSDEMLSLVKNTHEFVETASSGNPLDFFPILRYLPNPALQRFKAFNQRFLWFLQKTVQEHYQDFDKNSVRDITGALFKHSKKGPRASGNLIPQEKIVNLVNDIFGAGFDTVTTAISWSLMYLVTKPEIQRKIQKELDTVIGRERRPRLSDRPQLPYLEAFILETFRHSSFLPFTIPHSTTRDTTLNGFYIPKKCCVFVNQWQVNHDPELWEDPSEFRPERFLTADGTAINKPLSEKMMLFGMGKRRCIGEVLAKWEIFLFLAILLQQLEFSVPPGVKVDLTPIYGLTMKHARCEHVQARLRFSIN

[3] = biological target: CYP2C9 (Homo sapiens, UniProt P11712); assay: cytochrome P450 inhibition, CYP2C9; assay type: in vitro ADME
[4] = biological target: CYP2D6 (Homo sapiens, UniProt P10635); assay: cytochrome P450 inhibition, CYP2D6; assay type: in vitro ADME
[5] = biological target: CYP2C19 (Homo sapiens, UniProt P33261); assay: cytochrome P450 inhibition, CYP2C19; assay type: in vitro ADME
[6] = tested on: Caco-2 cell monolayer; assay: Caco-2 permeability; assay type: in vitro ADME, human; details: Papp(B-A)/Papp(A-B)
Summary of the method: (§1)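 Caco-2 cells grown in DMEM with 10% FBS, penicillin and streptomycin, seeded at 1×10^5 cells/cm2 on Transwell inserts and cultured 22 days at 37°C, 5% CO2. Preincubated 30 min in HBSS–HEPES. Only inserts with lucifer yellow ≤1% used, rechecked after the run. Test compound at 2 and 20 μM (1% DMSO final) added to donor, triplicate, A–B and B–A. Papp and efflux ratio calculated.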

[7] = Caco-2 permeability; assay type: in vitro ADME, human; details: human
Summary of the method: as §1

Sequence of CYP3A4 (P08684 whole entry): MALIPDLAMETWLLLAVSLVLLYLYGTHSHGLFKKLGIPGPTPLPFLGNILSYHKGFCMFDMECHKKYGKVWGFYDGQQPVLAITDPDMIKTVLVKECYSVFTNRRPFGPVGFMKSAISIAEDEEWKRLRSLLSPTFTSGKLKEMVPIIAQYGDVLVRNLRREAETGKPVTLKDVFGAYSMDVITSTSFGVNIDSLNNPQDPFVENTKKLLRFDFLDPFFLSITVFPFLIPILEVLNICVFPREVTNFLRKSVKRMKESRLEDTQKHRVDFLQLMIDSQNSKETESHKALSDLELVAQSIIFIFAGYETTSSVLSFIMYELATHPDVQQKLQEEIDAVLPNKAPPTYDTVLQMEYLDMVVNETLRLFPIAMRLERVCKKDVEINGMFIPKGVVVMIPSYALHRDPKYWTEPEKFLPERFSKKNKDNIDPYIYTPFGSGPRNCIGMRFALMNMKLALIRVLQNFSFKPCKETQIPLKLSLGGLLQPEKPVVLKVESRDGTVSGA
Sequence of CYP2D6 (P10635 whole entry): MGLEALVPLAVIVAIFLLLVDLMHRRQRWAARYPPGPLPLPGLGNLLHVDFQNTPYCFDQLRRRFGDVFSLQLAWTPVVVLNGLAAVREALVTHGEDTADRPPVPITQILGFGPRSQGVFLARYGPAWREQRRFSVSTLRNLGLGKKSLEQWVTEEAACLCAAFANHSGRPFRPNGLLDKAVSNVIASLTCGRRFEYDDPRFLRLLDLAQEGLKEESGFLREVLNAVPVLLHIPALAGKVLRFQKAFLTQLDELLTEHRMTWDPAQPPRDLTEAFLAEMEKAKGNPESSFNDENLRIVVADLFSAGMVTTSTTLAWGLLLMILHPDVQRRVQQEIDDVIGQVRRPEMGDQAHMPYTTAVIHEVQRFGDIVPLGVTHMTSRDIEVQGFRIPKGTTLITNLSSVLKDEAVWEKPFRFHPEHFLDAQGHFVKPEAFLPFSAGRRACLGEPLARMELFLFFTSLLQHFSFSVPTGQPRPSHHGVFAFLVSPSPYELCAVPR
Sequence of CYP2C9 (P11712 whole entry): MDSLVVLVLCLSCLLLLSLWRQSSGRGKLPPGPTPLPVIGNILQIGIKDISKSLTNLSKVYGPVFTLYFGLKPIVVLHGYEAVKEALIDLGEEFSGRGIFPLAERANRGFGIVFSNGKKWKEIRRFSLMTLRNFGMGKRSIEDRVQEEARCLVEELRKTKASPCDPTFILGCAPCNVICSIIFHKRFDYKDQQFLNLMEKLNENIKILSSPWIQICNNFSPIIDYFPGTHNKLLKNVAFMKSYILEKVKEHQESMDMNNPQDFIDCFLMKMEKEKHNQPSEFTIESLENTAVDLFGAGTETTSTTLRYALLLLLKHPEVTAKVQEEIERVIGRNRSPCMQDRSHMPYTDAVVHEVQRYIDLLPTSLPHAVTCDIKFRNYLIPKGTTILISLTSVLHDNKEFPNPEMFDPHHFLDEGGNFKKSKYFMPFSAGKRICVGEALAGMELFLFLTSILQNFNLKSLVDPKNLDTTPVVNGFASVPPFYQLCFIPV
Sequence of CYP2C19 (P33261 whole entry): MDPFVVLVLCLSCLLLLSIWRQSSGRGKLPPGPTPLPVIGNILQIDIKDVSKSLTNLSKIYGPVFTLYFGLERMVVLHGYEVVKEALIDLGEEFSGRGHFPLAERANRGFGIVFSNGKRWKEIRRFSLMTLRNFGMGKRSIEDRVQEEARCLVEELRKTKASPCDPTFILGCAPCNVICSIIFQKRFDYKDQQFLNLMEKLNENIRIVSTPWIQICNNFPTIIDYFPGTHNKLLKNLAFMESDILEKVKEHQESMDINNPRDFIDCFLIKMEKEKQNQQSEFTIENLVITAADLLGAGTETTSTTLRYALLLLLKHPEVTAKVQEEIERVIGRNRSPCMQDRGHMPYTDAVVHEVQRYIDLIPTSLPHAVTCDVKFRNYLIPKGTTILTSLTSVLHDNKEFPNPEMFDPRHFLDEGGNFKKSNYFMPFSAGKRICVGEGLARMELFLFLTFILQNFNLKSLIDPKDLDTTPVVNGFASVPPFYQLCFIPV

Compound: COC(=O)c1ccc2c(c1)NC(=O)/C2=C(\Nc1ccc(N(C)C(=O)CN2CCN(C)CC2)cc1)c1ccccc1 [Nintedanib, nintedanib]
- IC50 [1]: 2.3 µM
- IC50 ([1]; P450 inhibition IC50, 3A4 (Mid), probe substrate midazolam): > 80 µM
- P450 inhibition IC50, 3A4 (Mid) ([1]; probe substrate midazolam): did not show inhibition
- IC50 [2]: 17.5 µM
- IC50 [3]: 33 µM
- IC50 ([3]; P450 inhibition IC50, 2C9, probe substrate diclofenac): ≥ 33 µM
- IC50 [4]: 39.7 µM
- IC50 ([4]; P450 inhibition IC50, 2D6, probe substrate dextromethorphan): ≥ 33 µM
- IC50 [5]: 51.3 µM
- IC50 ([5]; P450 inhibition IC50, 2C19, probe substrate S-mephenytoin): ≥ 33 µM
- Efflux ratio ([6]; Caco-2, 2 μM): 319.81
- Efflux ratio ([6]; Caco-2, 20 μM): 78.24
- Papp A→B at 120 min, 2 μM ([7]; Caco-2): 0.05 ×10⁻⁶ cm/s
- Papp A→B at 120 min, 20 μM ([7]; Caco-2): 0.29 ×10⁻⁶ cm/s
- Papp B→A at 120 min, 2 μM ([7]; Caco-2): 14.4 ×10⁻⁶ cm/s
- Papp B→A at 120 min, 20 μM ([7]; Caco-2): 22.6 ×10⁻⁶ cm/s
- efflux ratio at 120 min, 2 μM ([7]; Caco-2, Efflux ratio, Caco-2, 2 μM, Papp(B-A)/Papp(A-B)): ~319
- efflux ratio at 120 min, 20 μM ([7]; Caco-2, Efflux ratio, Caco-2, 20 μM, Papp(B-A)/Papp(A-B)): ~78
